Test results published in ChEMBL document CHEMBL2157866, “Virtual screening and computational optimization for the discovery of covalent prolyl oligopeptidase inhibitors with activity in human cells” (J Med Chem, 2012).

Legend:
[1] = Half life in rat liver microsomes at 1 uM after 30 mins by LC-MSD method; type: ADME, Microsome
Summary of the method: (§1)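 Test compound at 1 μM in 0.1 M KH2PO4 pH 7.4 with liver microsomes (0.5618 mg/mL) at 37 °C. Reaction started with NADPH. Aliquots taken at 0, 10, 20 and 30 min and quenched into equal-volume acetonitrile. Samples centrifuged at 9000g, 4 °C, and supernatants analysed by LC-MSD.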

[2] = Half life in human liver microsomes at 1 uM after 30 mins by LC-MSD method; type: ADME, Microsome; summary of the method: as §1
Prolyl endopeptidase FAP = target: T1, Prolyl endopeptidase FAP (Homo sapiens, UniProt Q12884); assay: Inhibition at human recombinant FAPalpha
T1 sequence (Q12884 whole entry): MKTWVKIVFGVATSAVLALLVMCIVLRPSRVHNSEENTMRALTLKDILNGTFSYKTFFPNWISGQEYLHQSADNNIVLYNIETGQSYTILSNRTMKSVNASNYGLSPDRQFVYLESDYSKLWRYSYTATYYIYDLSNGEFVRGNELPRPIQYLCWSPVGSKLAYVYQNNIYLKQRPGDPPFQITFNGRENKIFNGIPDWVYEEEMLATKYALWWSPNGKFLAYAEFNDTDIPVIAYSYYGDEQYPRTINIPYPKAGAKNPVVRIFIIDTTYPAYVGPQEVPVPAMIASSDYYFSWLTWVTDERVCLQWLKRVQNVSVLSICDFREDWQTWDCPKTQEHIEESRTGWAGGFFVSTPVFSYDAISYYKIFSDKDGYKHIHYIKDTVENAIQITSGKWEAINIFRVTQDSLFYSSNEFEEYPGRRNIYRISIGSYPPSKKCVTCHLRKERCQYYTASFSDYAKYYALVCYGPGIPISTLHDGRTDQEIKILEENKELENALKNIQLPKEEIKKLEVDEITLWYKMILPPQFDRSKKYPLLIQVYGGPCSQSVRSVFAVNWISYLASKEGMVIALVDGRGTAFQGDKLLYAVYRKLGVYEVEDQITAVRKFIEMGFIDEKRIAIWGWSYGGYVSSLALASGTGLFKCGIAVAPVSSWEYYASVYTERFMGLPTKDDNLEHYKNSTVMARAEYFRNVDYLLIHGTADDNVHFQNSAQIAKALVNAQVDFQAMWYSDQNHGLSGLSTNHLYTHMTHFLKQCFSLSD
Summary of the method: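 Recombinant human FAPα diluted in PBS with 1 mg/mL BSA. Setup as for cell extracts: inhibitor preincubated 5–10 min at room temperature, then Z-Gly-Pro-AMC at 10 μM final. AMC fluorescence (ex/em 360/460 nm) recorded for 30 min at 37 °C.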

[3] = Intrinsic clearance in human liver microsomes at 1 uM after 30 mins by LC-MSD method; type: ADME, Microsome; details: read-out: CLH; summary of the method: as §1
[4] = Intrinsic clearance in rat liver microsomes at 1 uM after 30 mins by LC-MSD method; type: ADME, Microsome; details: read-out: CLH; summary of the method: as §1

Row | SMILES | half-life at 1 µM [1] [min] | half-life at 1 µM [2] [min] | IC50 (Prolyl endopeptidase FAP) [µM] | microsomal CLint at 1 µM [3] [µL/min/mg] | microsomal CLint at 1 µM [4] [µL/min/mg]
1 | O=C(c1cccc2c1C(=O)N(Cc1ccccc1)C2)N1CCCC1 | 23 | 98 | > 100 | 14 | 62
2 | N#C[C@@H]1CS[C@H]2C[C@@H](NC(=O)OCc3ccccc3)C(=O)N12 |  | 134 |  | 10 | 
3 | N#C[C@@H]1CCCN1C(=O)c1cccc2c1C(=O)N(Cc1ccccc1)C2 | 35 | 111 | > 100 | 13 | 39

The next lines start with the values.

Row | half-life at 1 µM [1] [min] | half-life at 1 µM [2] [min] | IC50 (Prolyl endopeptidase FAP) [µM] | microsomal CLint at 1 µM [3] [µL/min/mg] | microsomal CLint at 1 µM [4] [µL/min/mg] | SMILES
4 | 4 | 16 |  | 89 | 311 | O=C(NCc1ccccc1)c1ccccc1C(=O)N1CCCCC1
5 | 17 | 55 |  | 25 | 83 | O=C(NCc1ccccc1)c1ccccc1C(=O)N1CCCC1
6 | 38 | 31 | > 100 | 44 | 37 | N#C[C@@H]1CCCN1C(=O)c1ccccc1C(=O)NCc1ccccc1
